From ChEMBL document CHEMBL3351368, “Biphenyl-4-carboxylic acid [2-(1H-indol-3-yl)-ethyl]-methylamide (CA224), a nonplanar analogue of fascaplysin, inhibits Cdk4 and tubulin polymerization: evaluation of in vitro and in vivo anticancer activity” (J Med Chem, 2014)
pIC50: −log10 of the molar value. Activity calls are given as the source filed them.

What was measured:
[1] = Growth inhibition of p53+, pRb+ human NCI-H460 cells after 48 hrs by MTT assay; assay type: functional, cell-based; details: NCI-H460, 48 h
Method in brief: (§1)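 MTT cell proliferation assay. IC50 (µM) was defined as the concentration giving 50% inhibition of cell growth.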

[2] = Growth inhibition of mouse BNL-SVA.8 cells after 48 hrs by MTT assay; assay type: functional; method in brief: as §1
[3] = target: CDK9/cyclin T1 (Homo sapiens, UniProt P50750); assay: Binding affinity to human CDK9/cyclinT1; assay type: protein-complex assay
CDK9/cyclin T1, sequence (O60563 whole entry): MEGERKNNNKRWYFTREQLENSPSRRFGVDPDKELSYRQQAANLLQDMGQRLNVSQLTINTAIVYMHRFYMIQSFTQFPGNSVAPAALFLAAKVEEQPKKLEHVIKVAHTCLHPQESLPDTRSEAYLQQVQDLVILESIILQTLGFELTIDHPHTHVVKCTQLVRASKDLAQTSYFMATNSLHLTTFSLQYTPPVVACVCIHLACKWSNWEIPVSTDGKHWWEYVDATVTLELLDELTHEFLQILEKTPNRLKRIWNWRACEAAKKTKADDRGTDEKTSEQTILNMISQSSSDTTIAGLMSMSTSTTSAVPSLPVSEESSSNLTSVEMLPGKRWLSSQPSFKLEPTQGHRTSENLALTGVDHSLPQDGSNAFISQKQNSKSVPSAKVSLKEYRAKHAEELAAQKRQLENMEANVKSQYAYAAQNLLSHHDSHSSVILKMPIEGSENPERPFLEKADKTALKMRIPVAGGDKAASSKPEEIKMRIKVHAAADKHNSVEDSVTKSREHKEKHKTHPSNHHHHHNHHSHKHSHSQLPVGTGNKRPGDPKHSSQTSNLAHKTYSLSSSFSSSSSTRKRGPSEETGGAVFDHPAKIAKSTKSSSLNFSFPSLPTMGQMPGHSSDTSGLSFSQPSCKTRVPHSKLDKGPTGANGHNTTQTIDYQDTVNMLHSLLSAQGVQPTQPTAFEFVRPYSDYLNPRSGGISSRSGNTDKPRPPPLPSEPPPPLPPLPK
CDK9/cyclin T1, sequence (P50750 whole entry): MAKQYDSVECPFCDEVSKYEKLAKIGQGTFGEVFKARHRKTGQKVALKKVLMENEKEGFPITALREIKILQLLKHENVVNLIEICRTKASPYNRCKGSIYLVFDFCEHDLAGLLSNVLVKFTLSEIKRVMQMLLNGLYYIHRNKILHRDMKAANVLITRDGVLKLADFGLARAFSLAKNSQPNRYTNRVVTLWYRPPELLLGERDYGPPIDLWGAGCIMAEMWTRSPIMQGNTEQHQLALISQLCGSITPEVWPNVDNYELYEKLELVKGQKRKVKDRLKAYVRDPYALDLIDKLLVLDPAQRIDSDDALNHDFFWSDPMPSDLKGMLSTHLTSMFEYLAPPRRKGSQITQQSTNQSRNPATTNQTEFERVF

[4] = target: Cyclin-dependent kinase 1/cyclin B1 (Homo sapiens, UniProt P06493); assay: Binding affinity to human CDK1/cyclinB1; assay type: protein-complex assay
Cyclin-dependent kinase 1/cyclin B1, sequence (P06493 whole entry): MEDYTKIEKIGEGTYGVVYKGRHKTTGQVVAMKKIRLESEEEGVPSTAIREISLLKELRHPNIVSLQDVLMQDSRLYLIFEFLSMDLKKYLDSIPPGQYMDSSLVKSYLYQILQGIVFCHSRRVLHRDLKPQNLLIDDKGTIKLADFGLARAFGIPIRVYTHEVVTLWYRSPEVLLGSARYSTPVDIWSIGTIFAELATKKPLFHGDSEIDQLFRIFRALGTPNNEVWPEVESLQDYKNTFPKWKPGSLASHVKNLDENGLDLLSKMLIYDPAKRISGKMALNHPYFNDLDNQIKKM
Cyclin-dependent kinase 1/cyclin B1, sequence (P14635 whole entry, further chain): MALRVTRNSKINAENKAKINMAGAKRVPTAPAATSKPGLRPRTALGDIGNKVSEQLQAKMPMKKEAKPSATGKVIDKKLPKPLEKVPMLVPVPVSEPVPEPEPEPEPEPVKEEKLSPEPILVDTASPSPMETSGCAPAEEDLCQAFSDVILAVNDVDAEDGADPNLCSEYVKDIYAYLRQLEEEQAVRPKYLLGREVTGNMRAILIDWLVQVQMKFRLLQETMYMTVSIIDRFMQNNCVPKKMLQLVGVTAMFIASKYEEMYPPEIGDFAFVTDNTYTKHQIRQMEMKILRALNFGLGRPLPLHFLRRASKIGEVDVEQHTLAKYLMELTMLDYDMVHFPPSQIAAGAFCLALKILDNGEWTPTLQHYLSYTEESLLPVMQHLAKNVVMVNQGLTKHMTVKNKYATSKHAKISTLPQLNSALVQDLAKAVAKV

[5] = Growth inhibition of p53His273 mut, pRb+ human MiaPaCa cells after 48 hrs by MTT assay; assay type: functional; details: MIA PaCa-2, 48 h; method in brief: as §1
[6] = tested on: NCI-H358; assay: Growth inhibition of p53 null, pRb null human NCI-H358 cells after 48 hrs by MTT assay; assay type: functional, cell-based; details: NCI-H358, 48 h; method in brief: as §1
[7] = Displacement of ethidium bromide from closed circular plasmid DNA (unknown origin) by fluorescence quenching assay
[8] = tested on: NCI-H1299; assay: Growth inhibition of p53 null, pRb+ human NCI-H1299 cells after 48 hrs by MTT assay; assay type: functional, cell-based; details: NCI-H1299, 48 h; method in brief: as §1
[9] = Growth inhibition of mouse BNL-CL2 cells after 48 hrs by MTT assay; assay type: functional, cell-based; details: BNL CL.2, 48 h; method in brief: as §1
[10] = tested on: A549; assay: Growth inhibition of p53+, pRb+ human A549 cells after 48 hrs by MTT assay; assay type: functional, cell-based; details: A549, 48 h; method in brief: as §1
[11] = target: CDK2/Cyclin A2 (Homo sapiens, UniProt P24941); assay: Binding affinity to human CDK2/cyclinA using GST-pRB152 as substrate by chemiluminescence assay; assay type: protein-complex assay
[12] = target: Cyclin-dependent kinase 4/cyclin D1 (Homo sapiens, UniProt P11802); assay: Binding affinity to human CDK4/cyclinD1 using GST-pRB152 as substrate by chemiluminescence assay; assay type: protein-complex assay
Cyclin-dependent kinase 4/cyclin D1, sequence (P11802 whole entry): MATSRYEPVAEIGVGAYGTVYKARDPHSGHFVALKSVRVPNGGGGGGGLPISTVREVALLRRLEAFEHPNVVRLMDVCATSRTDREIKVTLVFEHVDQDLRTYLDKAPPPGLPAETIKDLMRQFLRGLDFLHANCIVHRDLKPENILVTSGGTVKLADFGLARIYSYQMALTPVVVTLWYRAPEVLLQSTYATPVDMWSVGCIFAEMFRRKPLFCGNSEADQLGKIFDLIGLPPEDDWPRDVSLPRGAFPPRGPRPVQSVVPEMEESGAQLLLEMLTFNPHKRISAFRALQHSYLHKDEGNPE
Cyclin-dependent kinase 4/cyclin D1, sequence (P24385 whole entry, further chain): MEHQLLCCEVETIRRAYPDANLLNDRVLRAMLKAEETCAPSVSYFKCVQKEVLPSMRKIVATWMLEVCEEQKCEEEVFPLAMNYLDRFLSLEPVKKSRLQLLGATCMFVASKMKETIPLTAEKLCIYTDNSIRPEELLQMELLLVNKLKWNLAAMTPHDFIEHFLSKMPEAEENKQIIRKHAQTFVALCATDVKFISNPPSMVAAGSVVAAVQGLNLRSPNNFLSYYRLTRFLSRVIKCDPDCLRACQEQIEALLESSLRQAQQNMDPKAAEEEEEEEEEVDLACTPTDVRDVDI

[13] = Growth inhibition of p53 null, pRb+ human Calu1 cells after 48 hrs by MTT assay; assay type: functional, cell-based; details: Calu-1, 48 h; method in brief: as §1
[14] = Growth inhibition of p53+, pRb+ human LS 174T cells after 48 hrs by MTT assay; assay type: functional, cell-based; details: LS174T; method in brief: as §1
[15] = target: Cyclin-dependent kinase 2/cyclin E1 (Homo sapiens, UniProt P24941); assay: Binding affinity to human CDK2/cyclinE; assay type: protein-complex assay
[16] = Growth inhibition of p53 null,pRb+ human PC3 cells after 48 hrs by MTT assay; assay type: functional, cell-based; details: PC-3, 48 h; method in brief: as §1

Which results are given for `CN(CCc1c[nH]c2ccccc12)C(=O)c1ccc(C(C)(C)C)cc1`?
pIC50 [1]: 5.01; pIC50 [2]: 4.66; pIC50 [3]: < 3.00; pIC50 [4]: < 3.30; pIC50 [5]: 4.99; pIC50 [6]: 4.85; inhibition [7]: inactive; pIC50 [8]: 4.94; pIC50 [9]: 4.74

With `CN(CCc1c[nH]c2ccccc12)C(=O)c1ccc(Cl)cc1` as the molecule, how does the pIC50 [1] read?
Its pIC50 is 4.62.

What about the pIC50 [2] of the same molecule?
Its pIC50 is 4.49.

What about the pIC50 [3] of the same molecule?
Its pIC50 is less than 3.00.

And the pIC50 [4]?
Its pIC50 is less than 3.30.

And the pIC50 [5]?
Its pIC50 is 4.51.

What about the pIC50 [6] of the same molecule?
The pIC50 was 4.59.

And the inhibition [7]?
Its inhibition is “inactive”.

And the pIC50 [8]?
Its pIC50 is 4.68.

What about the pIC50 [9] of the same molecule?
The pIC50 was 4.54.

Which results are given for `O=C1c2ccccc2-[n+]2ccc3c([nH]c4ccccc43)c21` [FASCAPLYSIN CHLORIDE]?
pIC50 [10]: 6.16; pIC50 [3]: < 3.60; pIC50 [4]: < 3.60; pIC50 [11]: < 3.60; pIC50 [7]: 5.30; pIC50 [12]: 6.39; pIC50 [13]: 5.89; pIC50 [14]: 6.06; pIC50 [15]: < 3.60; pIC50 [16]: 6.04
